# Screens: PubChem, several laboratories
# PGE2 EP2 inh: EP2 receptor (human) inhibition | C6 glioma cells expressing human EP2, cAMP TR-FRET; cells stimulated with saturating PGE2 | inhibition, % at 25 µM | AID 1422 | P43116 | 0.52% of 260,000 active;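 active = percent inhibition above 40 after rounding to a whole number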;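 also: rat C6 glioma host cells with rolipram phosphodiesterase inhibitor present; the protocol text gives 20 µM as final concentration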
# Target sequence (P43116 whole entry, looked up): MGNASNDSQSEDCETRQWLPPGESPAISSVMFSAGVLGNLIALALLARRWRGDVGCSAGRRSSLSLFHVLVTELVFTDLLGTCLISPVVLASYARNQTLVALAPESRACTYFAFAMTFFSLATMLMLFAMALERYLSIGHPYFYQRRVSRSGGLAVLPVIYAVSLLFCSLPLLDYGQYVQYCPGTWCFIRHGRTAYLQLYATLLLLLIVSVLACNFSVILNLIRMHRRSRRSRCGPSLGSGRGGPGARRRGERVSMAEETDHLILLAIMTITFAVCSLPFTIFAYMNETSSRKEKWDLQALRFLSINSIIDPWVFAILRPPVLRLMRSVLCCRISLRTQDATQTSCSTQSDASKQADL
# GPR7 antagonist: antagonists of human GPR7 (neuropeptides B/W receptor 1) | P48145 | GPR7-expressing cells, fluorescence antagonist assay | AID 1861 | 1.1% of 290,000 active | inhibition, % at 4.4 µM; in the data active = inhibition above about 16%, passing the limit was not always enough;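 also: cells stimulated with the agonist NPW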
# OX1R antag-1: antagonists of human orexin 1 receptor | O43613 | CHO/OX1R cells, Fluo-8 calcium fluorescence, orexin A | inhibition, % at 5 µM | 0.43% of 330,000 active;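 active = inhibition above its plate's threshold, mean inhibition of all tested compounds on the plate plus 3 SD, cut at about 37% in these data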
# OX1R antag-2: blocks the human orexin 1 receptor; inhibition, % at 6.6 µM; O43613; 1.8% of 330,000 active; OX1R-expressing cells, FRET antagonist read-out; in the data active = inhibition mostly above about 38%, no sharp cut-off; inactive = mostly below about 40%
# CHO parental Ca: counter-screen for OX1R antagonists: effect in parental CHO cells. parental CHO-K1, ATP-induced calcium, Fluo-8 fluorescence. inhibition, % at 5.6 µM. 0.63% of 330,000 active;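 active = inhibition above that plate's mean sample inhibition plus 3 SD, cut at about 26% in these data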
#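 Test system: untransfected parental CHO cell line; also added: ATP stimulus; dosing: 5.6 µM, single dose; signal: calcium-sensitive Fluo-8 fluorescence; measure: percent inhibition of ATP-evoked calcium rise, normalized to controls; benchmarks: low control ATP plus DMSO, high control DMSO only; replication: one well per compound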
# EP2 modulator: modulates human prostaglandin E2 receptor EP2 signaling; 0.83% of 260,000 active; P43116; EP2-expressing cells, cAMP HTRF FRET, PGE2 co-stimulation; induction, % at 25 µM;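 active = compounds whose cAMP rise, as percent of the full-agonist control response, exceeds 60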;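 also: rat C6 glioma line stably carrying human EP2 under a CMV promoter; the protocol text gives 20 µM as final concentration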
# EP2 confirm: EP2 receptor cAMP induction, counter-screens negative; 47% of 1,300 active; AID 1080; C6 glioma EP2 cells, cAMP HTRF induction; plus low (about EC15) PGE2 agonist; calls only at 20 µM (by protocol); shares compounds with EP2 modulator;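 active = cAMP induction above 50% in the main assay while under 30% in all four parallel counter assays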;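 also: rat C6 glioma cells stably expressing human EP2 receptor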
# A number is an active result; - = inactive; . = no result given; + = active, no number; ! = not active in a repeat. This is a sample that favours compounds with a hit; in the whole collection about 3.7% have one here.
SMILES,PGE2 EP2 inh,GPR7 antagonist,OX1R antag-1,OX1R antag-2,CHO parental Ca,EP2 modulator,EP2 confirm
CC(C)C(=O)Nc1cccc(-c2csc(-c3ccccc3)n2)c1,-,-,-,-,-,-,.
O=C(Nc1ccccc1)/C(=C/c1ccccc1)c1ccccc1,-,-,-,-,-,78,+
COC(=O)c1c(NC(=O)c2ccc(Br)s2)sc2c1CCC2,-,-,-,-,-,67,-
Cc1ccccc1-n1c(=O)[nH]c(=O)c2c(N)c(C(=O)c3ccc(Cl)cc3)sc21,-,-,-,-,-,66,-
COc1ccccc1CNC(=S)Nc1cc(C)ccc1C,-,-,-,-,-,-,.
CCCCOc1c(Br)cc(/C=N/O)cc1OCC,.,-,-,-,-,66,-
COc1ccc(-n2c(SCC(=O)Nc3nc(C)cs3)nnc2-c2ccoc2C)cc1,-,-,-,-,-,-,.
CC(=O)C1=C(O)C(=O)N(c2ccc(O)cc2)C1c1ccc([N+](=O)[O-])cc1 (stereo unspecified),-,-,-,-,-,-,.
CCOC(=O)C1CCN(C(=O)c2cc3ccccc3oc2=O)CC1,-,-,-,-,-,-,.
C[C@@H]1CC[C@H]2C(C)(C)C3CC12CC[C@@]3(C)O (stereo partly specified),-,.,.,.,.,65,+
NC(=O)c1cc2ccccc2o/c1=N\NC(=O)c1ccc(F)cc1,.,-,-,-,-,.,.
CCOc1nc(-c2ccccc2Cl)nc2ccccc12,-,-,-,-,-,-,.
CCOC(=O)c1cc(C)sc1NC(=O)c1ccc(Cl)s1,-,-,-,-,-,65,+
CCSc1nnc(NC(=O)NC(C)(C(F)(F)F)C(F)(F)F)s1,-,-,-,-,-,-,.
COC(=O)c1ccc(Oc2cc(C)nc(NCc3ccccc3)n2)cc1,-,-,-,-,-,70,+
CC(C)(C)NC(=O)C(c1ccccc1F)N(Cc1ccco1)C(=O)c1csnn1 (stereo unspecified),-,-,-,-,-,-,.
CC1(C)CC(CCN)(Cc2ccccc2Cl)CCO1 (stereo unspecified),-,-,-,-,-,-,.
CC(O)c1cccc(NC(=O)CC(c2ccccc2)c2ccccc2)c1 (stereo unspecified),.,-,-,-,-,.,.
CCOP(=O)(c1ccccc1)c1nc(-c2ccccc2C)oc1N1CCCCC1 (stereo unspecified),-,-,-,-,-,70,+
O=C(C1=C(c2ccccc2)C(=O)c2ccccc2C1=O)c1ccccc1,-,-,.,.,.,-,.
CCN1CCCC1CNC(=O)c1cc2c(C)nc3ccccc3c2o1 (stereo unspecified),-,-,-,-,-,.,.
COc1ccc(-c2csc3nc(C)nc(N4CCC(C)CC4)c23)cc1OC,-,-,-,-,-,70,-
CC(=O)c1ccc(N2CCN(CC(O)COC(c3ccccc3)c3ccccc3C)CC2)cc1 (stereo unspecified),.,-,-,-,-,.,.
CCc1cc2ccccc2nc1SCC(=O)Nc1ccccc1F,-,.,.,.,.,-,.
COC(=O)c1[nH]c2cc(OC)ccc2c1N=CN(C)C,-,-,-,-,-,-,.
SMILES,PGE2 EP2 inh,GPR7 antagonist,OX1R antag-1,OX1R antag-2,CHO parental Ca,EP2 modulator,EP2 confirm
COC(=O)c1c(NC(=O)C2CC2)sc2c1CCCC2,-,-,-,-,-,-,-
CCC(CC)c1nnc(NC(=O)C2CC(=O)N(CCc3ccc(F)cc3)C2)s1 (stereo unspecified),.,-,-,-,-,.,.
CCC(C)NC(=O)c1ccc(NS(=O)(=O)c2ccc3[nH]c(=O)[nH]c3c2)cc1 (stereo unspecified),.,-,-,-,-,.,.
COC(=O)c1ccccc1S(=O)(=O)N1CCC(C(=O)NCCC2=CCCCC2)CC1,.,.,-,-,-,.,.
COc1ncnc2c1oc1nc(CC(C)C)c3c(c12)CCCC3,-,-,.,.,.,68,+
CCOC(=O)c1c(NC(=O)c2ccco2)sc2c1CCCCC2,-,-,-,-,-,79,+
O=C(COc1ccc(F)cc1)N1c2ccccc2CCc2ccccc21,-,-,-,-,-,-,.
CC(=O)c1cccc(NC(=O)CSc2ccc(-c3sc(C)nc3C)nn2)c1,.,-,-,-,-,.,.
O=C1N2c3ccccc3CCc3cccc(c32)C1(O)C(F)(F)F (stereo unspecified),-,-,-,-,-,78.9,-
CCC(/C=N/NC(=O)C(N)=O)CC,-,-,-,-,-,-,.
